# Source: PubChem BioAssay
# Sampled rows, rich in hits. Any-hit rate of the full collection: about 1.3%.
# S1P4 agonist = activates the human S1P4 receptor | O95977 | S1P4-expressing cell line, agonist reporter assay | activation, % at 4.98 µM | 220,000 tested, 0.35% active | AID 1509; in the data active means activation above about 11%;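 further: 0% = DMSO vehicle and 100% = reference agonist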
# Calb biofilm kill = mixtures killing C. albicans biofilm; C. albicans biofilm persisters + clotrimazole, fluorescence viability; primary screen in compound mixtures of four per well; inhibition, % at 7.6 µM; 120,000 tested, 0.02% active; AID 1242;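 active means inhibition above 30.3% in the primary screen of four-compound pools, then above 30% when the compound was retested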;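 further: compounds exposed to preformed 24 h biofilms for 48 h; 0% = untreated biofilm control and 100% = clotrimazole plus chlorhexidine kill blank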
#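 Probe or stimulus – Clotrimazole 50 µg/mL co-treatment · System – C. albicans biofilms · Schedule – 24 h biofilm formation, then 48 h compound exposure, 37 °C · Evaluation – percent inhibition of biofilm viability · Technique – 2-h Alamar Blue fluorescence, 535/590 nm excitation/emission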
# S1P4 antag = antagonists of human S1P4 receptor; S1P4-expressing cells, antagonist mode, reporter read-out; 220,000 tested, 0.26% active; inhibition, % at 4.98 µM; AID 1510; O95977; in the data active means inhibition above about 29%;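 further: 0% = wells stimulated with agonist and 100% = vehicle wells without agonist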
# Dynein cargo inh = dynein cargo transport inhibition; 3617.4 mouse cells, GR-EGFP nuclear translocation imaging; test concentration mostly 20 µM; stimulated with dexamethasone, 1 µM; hits give low values; z-score, hits read low; 220,000 tested, 0.47% active; AID 1381;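 active means plate z-score of nuclear minus cytoplasmic receptor signal below a set negative limit, without overly bright fluorescence or cell loss, cut at about -3.5 in these data, passing the limit was not always enough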;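 further: z-score of nuclear minus cytoplasmic ring GR-EGFP intensity difference per well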
#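 Buffer or medium: tet-free, stripped-serum medium; reagent: dexamethasone at 1.0 µM final, 30 min; incubation: 48 h induction, 1 h compound, 30 min dex at 37 °C; measured by: formaldehyde fixation, Hoechst nuclear stain, 10x automated fluorescence imaging; read-out: nuclear-to-cytoplasmic GR-EGFP distribution per well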
# Tb hexokinase = blocks Trypanosoma brucei hexokinase 1 activity. inhibition, % at 10 µM. recombinant TbHK1, G6PDH-coupled NADH A340. 220,000 tested, 0.11% active;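 active means inhibition of 50% or more in the single-dose primary screen; inactive means inhibition below 50%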
# S1P3 antag = S1P3 (human) receptor antagonism. Q99500. inhibition, % at 4.98 µM. 170,000 tested, 0.27% active. CHO S1P3 NFAT-BLA reporter, FRET fluorescence, antagonist mode;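 active means inhibition above the plate cutoff, the mean inhibition of test wells on that plate plus 3 SD, cut at about 28% in these data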;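 further: cells challenged with S1P at its EC80 of 0.8 µM; blue over green emission ratio from cleaved BLA substrate after 4 h stimulation; 0% = S1P-stimulated wells and 100% = unstimulated DMSO-only wells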
# Target sequence (Q99500 whole entry, looked up): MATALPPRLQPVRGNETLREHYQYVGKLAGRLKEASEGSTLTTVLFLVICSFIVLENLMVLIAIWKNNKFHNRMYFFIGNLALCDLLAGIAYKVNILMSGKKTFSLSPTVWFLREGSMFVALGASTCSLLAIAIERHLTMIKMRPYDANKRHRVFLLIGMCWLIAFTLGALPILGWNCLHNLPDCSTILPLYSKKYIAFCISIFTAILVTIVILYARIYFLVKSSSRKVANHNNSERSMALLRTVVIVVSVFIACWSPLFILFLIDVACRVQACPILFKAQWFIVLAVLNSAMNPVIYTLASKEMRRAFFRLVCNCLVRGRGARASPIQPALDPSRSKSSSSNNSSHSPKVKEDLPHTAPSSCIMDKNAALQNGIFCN
# Dynein confirm = dynein cargo transport inhibition, confirmation | AID 463116 | 3617.4 GR-EGFP nuclear translocation imaging, dexamethasone-induced | 1,000 tested, 69% active | calls only at 20 µM | shares compounds with Dynein cargo inh;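 active means inhibition of receptor movement into the nucleus at or above a set limit in both runs, with normal cell brightness and cell count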;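 further: dexamethasone at 1 µM final in well for 30 min; nuclear minus cytoplasmic GR-EGFP mean intensity difference in channel 2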
# * = called active by the depositor; i = inactive; · = no result given; + = active, no number.
SMILES,S1P4 agonist,Calb biofilm kill,S1P4 antag,Dynein cargo inh,Tb hexokinase,S1P3 antag,Dynein confirm
COC(=O)c1cnn(-c2nc(OC)cc(OC)n2)c1C,-3.1,13.4,-7.5,-0.0659,-1.8,2.7,·
CCOC(=O)CN(C(=O)COc1ccc2c(C)cc(=O)oc2c1)c1ccc(OCC)cc1,0.1,9.4,-10.1,-0.0444,-4.3,-6.4,·
Clc1nc(-c2cccnc2)nc2scc(-c3ccccc3)c12,1.2,4.2,-8.8,-1.89,-3.8,-6.7,·
O=C(Nc1ccc(Cl)cc1)Nc1csc([N+](=O)[O-])c1,-1.0,21.9,24.3,-0.935,-2.9,6.9,·
Nc1nc(Nc2cccc3ccccc23)nc(C2CCCC2=O)n1 (stereo not given),1.3,·,-14.2,0.0538,-5.0,-5.6,·
CC(C)NC(=O)CN1CCN(C(=O)CCl)CC1,0.4,7.0,7.9,-0.776,3.8,-10.3,·
CC1=CC(=O)C(C(C)C)=C/C1=N/OC(=O)c1cccc([N+](=O)[O-])c1,-0.9,·,-0.2,-0.764,-13.9,·,·
CCN(c1ccccc1)c1cc(C)nc2ncnn12,1.1,·,-12.8,0.192,5.8,-39.3,·
Cn1cnc([N+](=O)[O-])c1S(=O)(=O)c1ccc(Cl)cc1,0.9,7.5,-1.6,-4.22*,-5.4,-1.3,+
COC(=O)[C@@]1(Cc2ccc(F)cc2)[C@H]2c3cc(C(=O)N(C)C)n(Cc4ccccc4)c3C[C@H]2CN1C(=O)c1ccccc1,0.0,13.5,13.9,-0.441,-2.9,-7.2,·
CC(C)C(=O)Nc1nc2c(c(=O)[nH]1)CCCC2,1.1,9.2,-13.2,-0.203,2.6,-6.3,·
CCOC(=O)CC1C(=O)NCCN1c1nc2ccc(C)cn2c(=O)c1/C=C1\SC(=S)N(CC(C)C)C1=O (stereo not given),2.1,5.7,-10.6,-4.24,-6.7,8.7,i
O=C(COC(=O)C1CCCCC1)Nc1cc([N+](=O)[O-])ccc1F,-0.3,-9.4,-9.4,0.449,-7.9,-17.8,·
CC(=O)Nc1ccc(NC(=O)C2CCN(c3ccc(C(F)(F)F)cn3)CC2)cc1,-0.3,12.7,7.3,-0.427,0.3,-15.8,·
CC(C)(C)c1ccc(NC(=O)Nc2ccc(F)cc2)cc1,2.0,23.7,-4.7,-0.348,-3.0,9.7,·
CCCCCCCC[n+]1cccc(C(=O)N(CC)CC)c1,1.4,12.0,-7.9,0.211,16.8,-3.5,·
O=C(/C=C/c1ccc(F)cc1)c1cc(Br)ccc1O,1.7,20.0,5.7,-3.81*,-17.1,7.3,+
CC[n+]1c(/C=C/C=C/N(C(C)=O)c2ccccc2)sc2ccccc21,0.0,·,7.3,-3.88*,-6.8,·,+
O=C1C=CC(=O)N1c1ccc(O)cc1,-0.1,16.3,4.0,-4.05,1.2,-8.1,i
COc1ccc(-c2cc(C(F)(F)F)nc(S(=O)(=O)CCCC(=O)Nc3cccnc3Cl)n2)cc1OC,-0.4,23.0,29.2*,-5.08*,-15.0,-19.0,+
O=C(NCCSc1ccccn1)c1ccc(Cl)cc1Cl,-1.5,18.4,-17.5,1.53,3.3,-6.7,·
CCOC(=O)CS(=O)(=O)c1nc(-c2ccc(F)cc2)cc(C(F)(F)F)n1,-1.4,·,1.6,-4.75,-1.6,9.6,+
Cc1ccc2nc(Cl)c3cc(C(=O)N(CCN(C)C)Cc4ccco4)sc3c2c1,-1.8,21.9,-10.6,-3.52*,-3.2,-3.9,i
CC(=O)N(Cc1cccs1)Cc1cc2cc(C)c(C)cc2nc1Cl,1.4,10.5,-12.8,0.0584,2.5,1.4,·
COc1ccc(NC(=O)c2oc3cc(C)c(C)cc3c2C)c(OC)c1,1.4,15.5,-16.6,-4.05*,-6.8,3.5,i
SMILES,S1P4 agonist,Calb biofilm kill,S1P4 antag,Dynein cargo inh,Tb hexokinase,S1P3 antag,Dynein confirm
CCc1ccc(/C=C/C(=O)c2c(C)cc(C)[nH]c2=O)cc1,-1.5,·,17.1,-4*,-28.0,·,+
Cc1ccc(C2NC(=S)NC3=C2C(=O)CC(C)(C)C3)cc1 (stereo not given),-0.6,10.9,-5.8,0.644,-21.2,2.9,·
COc1ccc(-c2cc(N)n(S(=O)(=O)c3c(F)c(F)c(F)c(F)c3F)n2)cc1OC,0.4,·,25.7,-5.13*,1.2,-0.4,+
Cc1ccc(/C=C/C(=O)c2c(C)cc(C)[nH]c2=O)cc1,0.6,·,7.9,-1.61,-21.6,·,·
O=C1C2C3C=CC(CO)(O3)C2C(=O)N1c1ccc(-c2ccccc2)cc1 (stereo not given),0.5,·,-12.9,-4.44*,-1.9,·,+
COc1cc(OC)nc(-n2ncc(Br)c(Br)c2=O)n1,-0.3,11.2,11.2,-3.52*,-9.5,11.4,+
O=[N+]([O-])c1cc([N+](=O)[O-])c2cccnc2c1Oc1ccccc1O,-1.2,11.0,-13.4,-4.38*,-11.6,-26.7,+
CC(C)C(=O)N1CCN(c2ccc(NC(=O)c3ccc([N+](=O)[O-])o3)cc2Cl)CC1,-3.2,11.8,46.8*,-4.23*,-15.2,1.6,+
CCSc1nnc(-c2sc3nnc(-c4ccccc4)c(-c4ccccc4)c3c2N)o1,-1.0,·,6.2,-7.42,-0.7,·,i
CN(C)/C=N/c1ncc(-c2ncc(C(F)(F)F)cc2Cl)cn1,0.4,15.7,-17.4,1.55,-15.4,-4.5,·
CS(=O)(=O)N1N=C(c2cccs2)CC1c1ccccc1O (stereo not given),-0.7,19.3,0.7,-0.183,-4.1,5.7,·
CCOC(=O)N1CCN(S(=O)(=O)c2ccc(OCC(=O)OC)c(C)c2)CC1,0.6,·,-14.4,-0.172,-3.7,-46.3,·
Cc1nc2cc(C(=O)O)ccc2n1-c1ccccc1,-0.1,·,-22.4,3.32,-3.9,4.7,·
CS(=O)(=O)c1nc(-c2ccc(Br)cc2)cc(-c2ccccc2)c1C#N,-0.5,·,5.2,-5.98*,13.5,·,+
COC(=O)c1cn(NC(=O)c2cc([N+](=O)[O-])ccc2F)c(=O)c2ccccc12,5.5,13.6,-16.8,-3.9*,-9.4,-9.5,+
CS(=O)(=O)N1N=C(c2ccccc2)CC1c1ccc2c(c1)OCO2 (stereo not given),4.1,13.9,0.9,-7.76,0.8,4.4,i
N#C/C(=C/c1ccc(N2CCCCC2)o1)C(=O)Nc1ccc(Cl)cc1,-3.3,·,-7.7,-10.5,-7.7,·,i
CC(=O)C(Cl)C(=O)Nc1ccccc1 (stereo not given),1.8,8.4,3.9,-4.19*,4.6,-1.6,i
